In paper PMC9860122 (The Journal of Biological Chemistry, 2022):
Positions count from the first letter of the chain named. Read-outs that look alike come from different tables or passages of the source.

Tests used:
NmeIPMSR470Q [1] = molecular target: T1, NmeIPMSR470Q (Neisseria meningitidis serogroup B, UniProt Q9JZG1, R470Q); experiment: DTP-coupled kinetic assay; assay type: biochemical; details: homodimer R470Q, apparent Km
T1 sequence (Q9JZG1 1-517 R470Q): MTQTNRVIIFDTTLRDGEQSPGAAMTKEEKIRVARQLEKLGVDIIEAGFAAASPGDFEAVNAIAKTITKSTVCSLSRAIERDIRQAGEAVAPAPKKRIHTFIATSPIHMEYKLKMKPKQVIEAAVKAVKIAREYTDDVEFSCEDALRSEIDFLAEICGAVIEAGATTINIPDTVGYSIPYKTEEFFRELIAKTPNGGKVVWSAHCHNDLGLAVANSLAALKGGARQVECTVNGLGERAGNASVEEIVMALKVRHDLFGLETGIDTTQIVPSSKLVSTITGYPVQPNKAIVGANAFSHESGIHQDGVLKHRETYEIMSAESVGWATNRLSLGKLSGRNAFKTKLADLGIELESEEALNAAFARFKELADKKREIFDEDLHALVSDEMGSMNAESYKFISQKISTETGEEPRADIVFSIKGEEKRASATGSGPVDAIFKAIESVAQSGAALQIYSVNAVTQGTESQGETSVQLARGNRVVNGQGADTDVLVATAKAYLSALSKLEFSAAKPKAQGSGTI
Procedure, shortened: (§1)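 E. coli BL21(DE3)-expressed enzyme, TEV-cleaved and SEC-purified; variant homodimers taken as the StrepTrap flow-through. CoA release monitored with DTP at 324 nm (ε = 1.98 × 10⁴ l × M⁻¹ cm⁻¹), 25 °C. Mix: 100 μM DTP, 20 mM KCl, 20 mM MgCl₂, 3.0 × 10⁻² μM enzyme, 50 mM HEPES pH 7.5, started with α-KIV. One substrate held at 300 μM, the other varied.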

NmeIPMSR32Q [2] = molecular target: T2, NmeIPMSR32Q (Neisseria meningitidis serogroup B, UniProt Q9JZG1, R32Q); experiment: DTP-coupled kinetic assay; assay type: biochemical; details: homodimer R32Q, apparent Km
T2 sequence (Q9JZG1 1-517 R32Q): T1 sequence (Q9JZG1 1-517 R470Q) with R32Q, Q470R
Procedure, shortened: as §1

NmeIPMS [3] = molecular target: T3, NmeIPMS (Neisseria meningitidis serogroup B, UniProt Q9JZG1); experiment: DTP-coupled kinetic assay; assay type: biochemical; details: read-out: Km^KIV; WT NmeIPMS; apparent Km; AcCoA fixed at 300 μM; 25 °C, pH 7.5
T3 sequence (Q9JZG1 1-517): T1 sequence (Q9JZG1 1-517 R470Q) with Q470R
Procedure, shortened: as §1

NmeIPMSR470Q [4] = molecular target: T1, NmeIPMSR470Q; experiment: Leu inhibition assay; assay type: biochemical
NmeIPMS [5] = molecular target: T3, NmeIPMS; experiment: waterLOGSY NMR Leu binding assay
Procedure, shortened: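 Leu titrated at 0, 50, 150, 250, 500 and 750 μM in 10 mM HEPES pH 8.0, 3 mM MgCl₂, 3 mM KCl, 10% D₂O. Each sample recorded first without enzyme, then with 10 μM untagged enzyme. ¹H spectra at 600 MHz, 25 °C, without a water flipback pulse. KD fitted from the isotherm of corrected waterLOGSY intensity change against ligand concentration.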

NmeIPMSR32Q^hetero = molecular target: T4, NmeIPMSR32Q^hetero (Neisseria meningitidis serogroup B, UniProt Q9JZG1, R32Q); experiment: waterLOGSY NMR Leu binding assay
T4 sequence (Q9JZG1 1-517 R32Q): T1 sequence (Q9JZG1 1-517 R470Q) with R32Q, Q470R
T4 sequence (Q9JZG1 1-517): T1 sequence (Q9JZG1 1-517 R470Q) with Q470R

NmeIPMSR32Q [6] = molecular target: T2, NmeIPMSR32Q; experiment: waterLOGSY NMR Leu binding assay
NmeIPMSR470Q^hetero = molecular target: T5, NmeIPMSR470Q^hetero (Neisseria meningitidis serogroup B, UniProt Q9JZG1, R470Q); experiment: waterLOGSY NMR Leu binding assay
T5 sequence (Q9JZG1 1-517 R470Q): T1 sequence (Q9JZG1 1-517 R470Q)
T5 sequence (Q9JZG1 1-517): T1 sequence (Q9JZG1 1-517 R470Q) with Q470R

NmeIPMSR32Q [7] = molecular target: T2, NmeIPMSR32Q; experiment: Leu inhibition assay; assay type: biochemical
NmeIPMSR470Q [8] = molecular target: T1, NmeIPMSR470Q; experiment: waterLOGSY NMR Leu binding assay
[9] = read-out: Km^AcCoA, α-KIV fixed at 300 μM
[10] = read-out: Km^KIV, AcCoA fixed at 300 μM

CC(=O)SCCNC(=O)CCNC(=O)[C@H](O)C(C)(C)COP(=O)(O)OP(=O)(O)OC[C@H]1O[C@@H](n2cnc3c(N)ncnc32)[C@H](O)[C@@H]1OP(=O)(O)O [AcCoA, acetyl-coenzyme A]
Km (NmeIPMSR470Q [1]; [9]): 48 ± 3 µM
Km (NmeIPMSR32Q [2]; [9]): 40 ± 5 µM

CC(C)C(=O)C(=O)O [KIV, α-ketoisovalerate]
Km (NmeIPMS [3]): 37 ± 5 µM
Km (NmeIPMSR470Q [1]; [10]): 53 ± 6 µM
Km (NmeIPMSR32Q [2]; [10]): 47 ± 3 µM

CC(C)C[C@H](N)C(=O)O [Leu, leucine]
Ki (NmeIPMSR470Q [4]): > 100 µM
Kd (NmeIPMS [5]): 376 ± 48 µM
Kd (NmeIPMSR32Q^hetero): 324 ± 65 µM
Kd (NmeIPMSR32Q [6]): 352 ± 37 µM
Kd (NmeIPMSR470Q^hetero): 370 ± 55 µM
Ki (NmeIPMSR32Q [7]): > 100 µM
Kd (NmeIPMSR470Q [8]): 386 ± 72 µM
